Measurements published in ChEMBL document CHEMBL1142128, “Hygromycin B inhibition of protein synthesis and ribosome biogenesis in Escherichia coli” (Antimicrob Agents Chemother, 2007).
Values after ≈ are worked out from the molar mass of the structure shown.

Columns and labels:
[1] = tested on: Escherichia coli; test: Inhibition of protein synthesis in Escherichia coli measured as incorporation of [35S]methionine; format: functional, organism-based
Method in brief: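 E. coli in TSB at 37°C, with or without drug, received [35S]methionine (1 µCi/ml). Samples (0.4 ml) were taken every 5 min for 15 min, precipitated with 20% TCA, collected on glass-fibre filters, washed with 10% TCA, and scintillation-counted. IC50 derived from the concentration series; means of two.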

[2] = tested on: Escherichia coli; test: Inhibition of viable cells in Escherichia coli at 20 ug/ml; format: functional
Method in brief: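 E. coli grown at 37°C in TSB with or without drug. Viable cells were counted as colonies after serial dilution. Results are given as percent decrease versus untreated control; means of two determinations.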

[3] = tested on: Escherichia coli; test: Antimicrobial activity against Escherichia coli; format: functional
Method in brief: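 Broth dilution MIC; E. coli grown at 37°C in tryptic soy broth (TSB) with and without hygromycin B.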

[4] = tested on: Escherichia coli; test: Reduction of growth rate in Escherichia coli at 25 ug/ml; format: functional; design: scale not given: the % may be the effect or the level left
[5] = Inhibition of 30S ribosomal-subunit assembly in Escherichia coli
Method in brief: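 E. coli in TSB at 37°C were labelled with [3H]uridine (1 µCi/ml, 1 µg/ml) for two doublings, with or without drug. Label was chased with uridine at 50 µg/ml final for 15 min. The 30S share of total gradient cpm was compared with control; IC50 derived; means of two.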

[6] = tested on: Escherichia coli; test: Effect on small RNA accumulation in Escherichia coli at 25 ug/ml; format: functional
Method in brief: (§1)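 E. coli grown in TSB across a range of hygromycin B concentrations, plus an untreated control. Total RNA was extracted from 1 ml of cells. Samples (5 µl at 200 ng/µl) were run on an Agilent Bioanalyzer RNA 6000 chip under total-RNA conditions, and RNA species were read from fluorescence electropherograms.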

[7] = tested on: Escherichia coli; test: Effect on small RNA accumulation in Escherichia coli at 50 ug/ml; format: functional; method in brief: as §1
[8] = tested on: Escherichia coli; test: Effect on small RNA accumulation in Escherichia coli at 75 ug/ml; format: functional; method in brief: as §1
[9] = tested on: Escherichia coli; test: Effect on small RNA accumulation in Escherichia coli at 100 ug/ml; format: functional; method in brief: as §1
[10] = tested on: Escherichia coli; test: Effect on 16S rRNA accumulation in Escherichia coli at 25 ug/ml; format: functional; method in brief: as §1
[11] = tested on: Escherichia coli; test: Effect on 16S rRNA accumulation in Escherichia coli at 50 ug/ml; format: functional; method in brief: as §1
[12] = tested on: Escherichia coli; test: Effect on 16S rRNA accumulation in Escherichia coli at 75 ug/ml; format: functional; method in brief: as §1
[13] = tested on: Escherichia coli; test: Effect on 16S rRNA accumulation in Escherichia coli at 100 ug/ml; format: functional; method in brief: as §1
[14] = tested on: Escherichia coli; test: Increase in 16S precursor accumulation in Escherichia coli at 25 ug/ml; format: functional; method in brief: as §1
[15] = tested on: Escherichia coli; test: Increase in 16S precursor accumulation in Escherichia coli at 50 ug/ml; format: functional; method in brief: as §1
[16] = tested on: Escherichia coli; test: Increase in 16S precursor accumulation in Escherichia coli at 75 ug/ml; format: functional; method in brief: as §1
[17] = tested on: Escherichia coli; test: Increase in 16S precursor accumulation in Escherichia coli at 100 ug/ml; format: functional; method in brief: as §1
[18] = tested on: Escherichia coli; test: Decrease in 23S RNA accumulation in Escherichia coli at 25 ug/ml; format: functional; design: scale not given: the % may be the effect or the level left; method in brief: as §1
[19] = tested on: Escherichia coli; test: Decrease in 23S RNA accumulation in Escherichia coli at 50 ug/ml; format: functional; design: scale not given: the % may be the effect or the level left; method in brief: as §1
[20] = tested on: Escherichia coli; test: Decrease in 23S RNA accumulation in Escherichia coli at 75 ug/ml; format: functional; design: scale not given: the % may be the effect or the level left; method in brief: as §1
[21] = tested on: Escherichia coli; test: Decrease in 23S RNA accumulation in Escherichia coli at 100 ug/ml; format: functional; design: scale not given: the % may be the effect or the level left; method in brief: as §1

CN[C@H]1C[C@@H](N)[C@H](O)[C@@H](O[C@@H]2O[C@H](CO)[C@H](O)[C@H]3O[C@@]4(O[C@H]23)O[C@H]([C@H](N)CO)[C@H](O)[C@H](O)[C@H]4O)[C@@H]1O
IC50 [1]: 16 mg/L (≈ 30.3 µM) | inhibition at 20 µg/mL [2]: 50% | MIC [3]: 150 mg/L (≈ 284 µM) | Activity [4]: 50% | IC50 [5]: 65 mg/L (≈ 123 µM) | Activity [6]: 59% | Activity [7]: 62.8% | Activity [8]: 64.5% | Activity [9]: 68.8% | Activity [10]: 10.4% | Activity [11]: 10.4% | Activity [12]: 7.3% | Activity [13]: 4.8% | Activity [14]: 0.5% | Activity [15]: 0.75% | Activity [16]: 1.1% | Activity [17]: 1.2% | Activity [18]: 13.5% | Activity [19]: 12.5% | Activity [20]: 12.7% | Activity [21]: 10%
